Test results: ChEMBL document CHEMBL1122206, “Use of adenine nucleotide derivatives to assess the potential of exo-active-site-directed reagents as species- or isozyme-specific enzyme inactivators. 5. Interactions of adenosine 5'-triphosphate derivatives with rat pyruvate kinases, Escherichia coli thymidine kinase, and yeast and rat …” (1982)

What was measured:
[1] = biological target: T1, Hexokinase-2 (Rattus norvegicus) (UniProt P27881); experiment: Time dependent inhibition of hexokinase 2 activity after 6 h, at 5 mM compound
T1 sequence (whole entry): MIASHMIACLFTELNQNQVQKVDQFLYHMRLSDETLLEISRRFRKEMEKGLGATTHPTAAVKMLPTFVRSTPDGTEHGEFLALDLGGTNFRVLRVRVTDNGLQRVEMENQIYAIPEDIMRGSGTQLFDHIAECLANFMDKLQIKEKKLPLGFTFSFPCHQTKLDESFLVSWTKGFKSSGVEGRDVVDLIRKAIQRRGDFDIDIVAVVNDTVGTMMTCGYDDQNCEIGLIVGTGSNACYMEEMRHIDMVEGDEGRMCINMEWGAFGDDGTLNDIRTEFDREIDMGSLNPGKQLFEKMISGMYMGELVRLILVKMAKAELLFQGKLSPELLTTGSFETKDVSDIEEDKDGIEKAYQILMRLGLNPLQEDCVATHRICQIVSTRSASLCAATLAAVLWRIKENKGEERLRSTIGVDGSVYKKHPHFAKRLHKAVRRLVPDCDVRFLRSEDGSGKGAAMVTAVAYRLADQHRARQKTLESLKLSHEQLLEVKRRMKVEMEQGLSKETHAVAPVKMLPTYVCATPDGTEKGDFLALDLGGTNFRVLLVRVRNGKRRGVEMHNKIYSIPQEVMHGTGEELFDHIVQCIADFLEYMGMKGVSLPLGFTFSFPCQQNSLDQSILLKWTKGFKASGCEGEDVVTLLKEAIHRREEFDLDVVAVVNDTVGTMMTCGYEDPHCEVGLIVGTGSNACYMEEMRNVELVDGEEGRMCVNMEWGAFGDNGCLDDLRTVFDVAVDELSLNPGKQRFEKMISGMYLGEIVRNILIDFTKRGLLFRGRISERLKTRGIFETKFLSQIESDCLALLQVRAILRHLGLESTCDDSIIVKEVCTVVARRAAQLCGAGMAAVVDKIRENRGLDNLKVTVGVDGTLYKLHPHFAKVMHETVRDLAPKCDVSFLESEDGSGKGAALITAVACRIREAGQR

[2] = biological target: T2, Hexokinase-3 (Rattus norvegicus) (UniProt P27926); experiment: Time dependent inhibition of Hexokinase type III activity after 6 h, at 22 degrees celsius, at 5 mM
T2 sequence (whole entry): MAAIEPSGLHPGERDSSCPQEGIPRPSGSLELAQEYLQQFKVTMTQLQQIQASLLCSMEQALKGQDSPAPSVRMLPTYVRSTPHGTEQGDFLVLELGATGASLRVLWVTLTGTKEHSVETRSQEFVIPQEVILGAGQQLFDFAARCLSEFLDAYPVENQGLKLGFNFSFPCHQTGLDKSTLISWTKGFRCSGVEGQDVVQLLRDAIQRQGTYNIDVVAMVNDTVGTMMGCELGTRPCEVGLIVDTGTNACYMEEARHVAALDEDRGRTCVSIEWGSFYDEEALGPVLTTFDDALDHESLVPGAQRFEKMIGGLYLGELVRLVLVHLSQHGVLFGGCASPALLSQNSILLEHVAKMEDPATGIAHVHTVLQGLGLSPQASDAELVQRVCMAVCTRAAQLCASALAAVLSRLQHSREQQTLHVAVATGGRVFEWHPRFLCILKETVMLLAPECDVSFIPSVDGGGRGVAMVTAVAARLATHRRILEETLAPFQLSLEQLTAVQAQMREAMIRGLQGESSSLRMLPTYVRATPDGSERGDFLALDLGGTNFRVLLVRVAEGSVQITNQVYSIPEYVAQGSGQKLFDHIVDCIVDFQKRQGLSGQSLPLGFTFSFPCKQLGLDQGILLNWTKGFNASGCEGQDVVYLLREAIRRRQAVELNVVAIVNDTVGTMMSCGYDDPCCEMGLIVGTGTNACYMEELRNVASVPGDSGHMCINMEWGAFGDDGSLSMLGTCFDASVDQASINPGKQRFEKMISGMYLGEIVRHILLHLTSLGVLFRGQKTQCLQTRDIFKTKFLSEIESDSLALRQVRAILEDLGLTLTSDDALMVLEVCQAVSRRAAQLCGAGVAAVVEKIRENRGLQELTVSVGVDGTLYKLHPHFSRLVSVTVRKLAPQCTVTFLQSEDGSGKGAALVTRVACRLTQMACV

[3] = biological target: T3, Hexokinase-1 (Rattus norvegicus) (UniProt P05708); experiment: Time dependent inhibition of Hexokinase type I activity after 6 h, at 22 degrees celsius, at 5 mM compound
T3 sequence (whole entry): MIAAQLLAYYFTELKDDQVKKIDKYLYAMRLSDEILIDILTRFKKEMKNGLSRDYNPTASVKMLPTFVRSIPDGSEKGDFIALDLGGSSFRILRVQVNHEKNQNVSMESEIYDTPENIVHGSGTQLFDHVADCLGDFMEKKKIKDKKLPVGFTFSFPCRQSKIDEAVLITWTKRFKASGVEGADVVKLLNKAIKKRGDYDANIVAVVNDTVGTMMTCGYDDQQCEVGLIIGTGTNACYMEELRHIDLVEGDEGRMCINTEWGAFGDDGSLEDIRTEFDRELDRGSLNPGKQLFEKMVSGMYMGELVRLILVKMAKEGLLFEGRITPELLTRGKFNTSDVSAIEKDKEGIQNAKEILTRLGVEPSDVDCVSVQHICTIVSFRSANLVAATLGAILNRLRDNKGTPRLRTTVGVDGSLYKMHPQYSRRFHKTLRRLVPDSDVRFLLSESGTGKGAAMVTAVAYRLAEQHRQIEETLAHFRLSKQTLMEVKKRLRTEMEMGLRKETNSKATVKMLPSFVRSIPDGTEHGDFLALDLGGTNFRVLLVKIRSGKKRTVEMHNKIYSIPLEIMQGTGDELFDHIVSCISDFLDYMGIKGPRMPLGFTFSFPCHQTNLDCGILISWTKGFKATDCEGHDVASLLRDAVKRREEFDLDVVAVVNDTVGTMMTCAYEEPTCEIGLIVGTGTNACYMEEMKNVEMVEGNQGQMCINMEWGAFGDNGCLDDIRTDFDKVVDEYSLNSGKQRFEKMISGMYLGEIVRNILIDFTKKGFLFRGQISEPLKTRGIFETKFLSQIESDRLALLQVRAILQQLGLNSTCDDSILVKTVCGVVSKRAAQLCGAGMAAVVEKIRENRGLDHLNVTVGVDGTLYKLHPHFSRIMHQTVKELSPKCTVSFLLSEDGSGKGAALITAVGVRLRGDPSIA

[4] = test system: Saccharomyces cerevisiae; experiment: Compound was tested for time dependent inhibition of hexokinase activity after 6 h at 22 degrees celsius, with 5 mM compound in yeast hexokinase
[5] = biological target: T1, Hexokinase-2 (Rattus norvegicus); experiment: Substrate activity against Rat hexokinase II as 1:1 Mg complex at 5.0 mM
How it was run: (§1)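 Hexokinase activity read at 22 °C as A340 change, coupled to glucose-6-phosphate dehydrogenase, in 0.05 M Tris-HCl pH 7.6 with 6.6 mM MgCl2, 10 mM α-D-glucose and 0.93 mM NADP. Donor was 5.0 mM MgATP derivative (1:1 Mg complex) in place of ATP. Yeast HK was isoelectric-focused. Rat HK I and III came from electrofocused liver extract, HK II from dialysed muscle extract.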

[6] = biological target: T3, Hexokinase-1 (Rattus norvegicus); experiment: Substrate activity for rat hexokinase I as 1:1 Mg complex at 5.0 mM
How it was run: as §1

[7] = biological target: T2, Hexokinase-3 (Rattus norvegicus); experiment: Substrate activity for rat hexokinase III as 1:1 Mg complex at 5.0 mM
How it was run: as §1

[8] = test system: Saccharomyces cerevisiae; experiment: Substrate activity against yeast hexokinase as 1:1 Mg complexes at 5.0 mM
How it was run: as §1

[9] = Tested for the velocity of 2.8 mM compound relative to that of 2.8 mM MgATP in the assay
How it was run: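 E. coli TK substrate test. 0.5 h after adding inhibitor, the mixture was diluted to 2.8 mM derivative in thymidine assay medium without ATP and with 1.42 mM MnCl2. Incubated 15 min at 37 °C, in the linear range. [14C]TMP formed was compared with that from 2.8 mM ATP under the same conditions.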

[10] = biological target: Thymidine kinase (Escherichia coli) (UniProt P23331); experiment: Compound was tested for the initial inhibition of thymidine kinase by 1.4 mM compound in the presence of 5.7 mM ATP in Escherichia coli
Thymidine kinase (Escherichia coli), sequence (P23331 whole entry, looked up): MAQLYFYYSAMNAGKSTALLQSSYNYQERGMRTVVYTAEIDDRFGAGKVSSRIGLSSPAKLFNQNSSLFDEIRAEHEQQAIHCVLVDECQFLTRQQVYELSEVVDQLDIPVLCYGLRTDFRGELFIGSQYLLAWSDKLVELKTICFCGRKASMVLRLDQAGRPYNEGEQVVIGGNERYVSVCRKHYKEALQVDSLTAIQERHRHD

[11] = test system: Saccharomyces cerevisiae; experiment: Compound was tested for time dependent inhibition of hexokinase activity after 6 hr, at 22 degrees celsius, with 5 mM ATP derivative in yeast hexokinase
[12] = biological target: Thymidine kinase (Escherichia coli) (UniProt P23331); experiment: Compound was tested for the lose of thymidine kinase activity after 6 h, at 0 degrees celsius, with 10 mM ATP derivative. values were expressed in percent
[13] = biological target: T3, Hexokinase-1 (Rattus norvegicus); experiment: Time dependent inhibition of Hexokinase, type I activity after 6 h, at 22 degrees celsius, at 5 mM compound
[14] = biological target: Thymidine kinase (Escherichia coli) (UniProt P23331); experiment: Compound was tested for the initial inhibition of Thymidine kinase by 1.4 mM compound in the presence of 5.7 mM ATP
[15] = biological target: Thymidine kinase (Escherichia coli) (UniProt P23331); experiment: Compound was tested for the loss of Thymidine kinase activity from Escherichia coli after 6 h at 0 degrees C at 10 mM
[16] = test system: Saccharomyces cerevisiae; experiment: Time dependent inhibition of hexokinase activity after 6 hr, at 22 degrees celsius, with 5 mM ATP derivative in yeast.
[17] = biological target: Thymidine kinase (Escherichia coli) (UniProt P23331); experiment: Compound was tested for the initial inhibition of thymidine kinase by 1.4 mM compound in the presence of 5.7 mM ATP
[18] = biological target: Thymidine kinase (Escherichia coli) (UniProt P23331); experiment: Compound was tested for the loss of thymidine kinase activity from Escherichia coli after 6 hr at 0 degrees C at 10 mM
[19] = Extent of inactivation caused by the compound was reported.; type: functional
[20] = biological target: T2, Hexokinase-3 (Rattus norvegicus); experiment: Time dependent inhibition of Hexokinase type III activity after 6 hr, at 22 degrees celsius, at 5 mM compound
[21] = biological target: Thymidine kinase (Escherichia coli) (UniProt P23331); experiment: Compound tested for the loss of thymidine kinase activity from Escherichia coli after 6 hr at 0 degrees C at 10 mM
[22] = biological target: T3, Hexokinase-1 (Rattus norvegicus); experiment: Time dependent inhibition of Hexokinase type I activity after 6 h, at 0 degrees celsius, at 10 mM compound
[23] = biological target: T1, Hexokinase-2 (Rattus norvegicus); experiment: Time dependent inhibition of hexokinase 2 activity after 6 h, at 10 mM compound
[24] = biological target: T2, Hexokinase-3 (Rattus norvegicus); experiment: Time dependent inhibition of Hexokinase type III activity after 6 h, at 0 degrees celsius, at 10 mM

SMILES | inhibition [1] [%] | inhibition [2] [%] | inhibition [3] [%] | Relative velocity [5] | Relative velocity [6] | Relative velocity [7] | Relative velocity [8] | Velocity [9] [%] | inhibition [17] [%] | other results
NC(=O)CI.Nc1ncnc2c1ncn2[C@@H]1O[C@H](COP(=O)(O)OP(=O)(O)OP(=O)(O)O)[C@@H](O)[C@H]1O | 7 | 0 | 5 | – | – | – | – | – | – | inhibition [4]: 0%
O=C(CI)NCCNc1ncnc2c1ncn2[C@@H]1O[C@H](COP(=O)(O)OP(=O)(O)OP(=O)(O)O)[C@@H](O)[C@H]1O | 0 | 0 | 0 | 0.34 | 0.58 | 0.5 | 0.75 | 35 | – | inhibition [10]: 3%; inhibition [11]: 0%; inhibition [12]: 0%
O=C(CI)NCCCNc1ncnc2c1ncn2[C@@H]1O[C@H](COP(=O)(O)OP(=O)(O)OP(=O)(O)O)[C@@H](O)[C@H]1O | 0 | 0 | – | – | – | – | – | 32 | – | inhibition [13]: 0%; inhibition [14]: 6%; inhibition [15]: 0%; inhibition [4]: 0%
O=C(CI)NCCCCCCCNc1ncnc2c1ncn2[C@@H]1O[C@H](COP(=O)(O)OP(=O)(O)OP(=O)(O)O)[C@@H](O)[C@H]1O | 30 | 20 | 20 | – | – | – | – | 38 | – | inhibition [16]: 22%; inhibition [10]: 10%; inhibition [12]: 0%
O=C(CI)NCCCCCC(=O)NCCCCCCNc1ncnc2c1ncn2[C@@H]1O[C@H](COP(=O)(O)OP(=O)(O)OP(=O)(O)O)[C@@H](O)[C@H]1O | 0 | 0 | 0 | 0.63 | 1.25 | 1.37 | 1.02 | 37 | 8 | inhibition [18]: 0%; inhibition [11]: 0%
O=C(CI)NCCCCCCNc1ncnc2c1ncn2[C@@H]1O[C@H](COP(=O)(O)OP(=O)(O)OP(=O)(O)O)[C@@H](O)[C@H]1O | 35 | – | – | – | – | – | – | – | 0 | Inactivation [19]: > 90%; inhibition [20]: 33%; inhibition [21]: 0%
O=C(CI)NCCCCNc1ncnc2c1ncn2[C@@H]1O[C@H](COP(=O)(O)OP(=O)(O)OP(=O)(O)O)[C@@H](O)[C@H]1O | 0 | – | – | – | – | – | – | 68 | 39 | inhibition [20]: 0%; inhibition [21]: 0%; inhibition [16]: 0%
O=C(CI)NCC(=O)NCCCCCCNc1ncnc2c1ncn2[C@@H]1O[C@H](COP(=O)(O)OP(=O)(O)OP(=O)(O)O)[C@@H](O)[C@H]1O | – | – | – | 0.63 | 0.92 | 2.06 | 0.52 | 63 | – | inhibition [22]: 0%; inhibition [23]: 0%; inhibition [24]: 0%
